ChEMBL document CHEMBL1156886, “Exploring epidermal growth factor receptor (EGFR) inhibitor features: the role of fused dioxygenated rings on the quinazoline scaffold” (J Med Chem, 2010)
The source made the active and inactive calls. The calls are words filed in the database; no cut-off is given here.

Key:
Format in all cases: functional, cell-based
[1] = system: A-431; experiment: Antiproliferative activity against human A431 cells assessed as cell growth at 10 uM pretreated for 24 hrs measured after 68 hrs of drug removel by MTT assay
[2] = system: A-431; experiment: Cytotoxicity against human A431 cells after 72 hrs by MTT assay; settings: A-431, 72 h
Summary of the method: (§1)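 MTT proliferation assay after 72 h continuous compound exposure in A431 (EGFR-overexpressing) and NIH3T3 (not expressing EGFR) cells. Highest concentration tested 10 μM, limited by precipitation in culture medium. IC50 not derived when inhibition stayed below 50% at 10 μM. Values are mean ± SD of at least three independent experiments.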

[3] = system: NIH3T3; experiment: Cytotoxicity against mouse NIH/3T3 cells after 72 hrs by MTT assay; settings: NIH3T3, 72 h; summary of the method: as §1
[4] = system: A-431; experiment: Antiproliferative activity against exogenous EGF-induced human A431 cell growth at 0.1 uM pretreated for 24 hrs measured after 72 hrs of drug removel by MTT assay

Row | Compound | Activity [1] | IC50 [2] | IC50 [3] | Activity [4]
1 | Cc1cccc(Nc2ncnc3cc4c(cc23)OCCCO4)c1 | Active | 6.29 µM | > 10 µM | –
2 | FC(F)(F)c1cccc(Nc2ncnc3cc4c(cc23)OCCCO4)c1 | Active | 4.73 µM | > 10 µM | –
3 | Fc1cc(Br)ccc1Nc1ncnc2cc3c(cc12)OCO3 | – | > 10 µM | – | –
4 | Fc1ccc(Nc2ncnc3cc4c(cc23)OCO4)cc1Cl | – | > 10 µM | – | –
5 | Cc1cccc(Nc2ncnc3cc4c(cc23)OCO4)c1 | Active | 6.69 µM | > 10 µM | –
6 | Fc1ccc(Nc2ncnc3cc4c(cc23)OCCCO4)cc1Cl | Active | 7.13 µM | > 10 µM | –
7 | Brc1cccc(Nc2ncnc3cc4c(cc23)OCO4)c1 | Active | 7.16 µM | > 10 µM | –
8 | Brc1cccc(Nc2ncnc3cc4c(cc23)OCCCO4)c1 | Active | 8.17 µM | > 10 µM | –
9 | FC(F)(F)c1cccc(Nc2ncnc3cc4c(cc23)OCO4)c1 | Active | 8.46 µM | > 10 µM | –
10 | Brc1cccc(Nc2ncnc3cc4c(cc23)OCCO4)c1 | Active | 0.75 µM | > 10 µM | –
11 | Cc1cccc(Nc2ncnc3cc4c(cc23)OCCO4)c1 | Active | 0.67 µM | 5.8 µM | –
12 | Fc1cc(Br)ccc1Nc1ncnc2cc3c(cc12)OCCCO3 | – | > 10 µM | – | –
13 | FC(F)(F)c1cccc(Nc2ncnc3cc4c(cc23)OCCO4)c1 | Active | 0.77 µM | 7.1 µM | –
14 | Fc1ccc(Nc2ncnc3cc4c(cc23)OCCO4)cc1Cl | – | > 10 µM | – | –
15 | COc1cc2ncnc(Nc3cccc(Br)c3)c2cc1OC | Active | – | > 10 µM | inactive
16 | Fc1cc(Br)ccc1Nc1ncnc2cc3c(cc12)OCCO3 | Active | 6.28 µM | 5.4 µM | –
